The full list was thinned out, with hits kept by preference.
T cell modulator: modulates CD8 T cell binding to vesicles. actives 0.068% (n = 330,000). AID 2052. response (vesicle binding), % at 7 µM. 2C CD8+ T cell-vesicle binding, flow cytometry; active compounds read low;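 active = response, share of CD8 T cells binding vesicles, and their 90th percentile fluorescence all below set limits, cut at about 80% in these data, passing the limit was not always enough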;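 note: values below 100% mean blocked vesicle binding to the CD8+ T cells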
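Also added: QL9-peptide-loaded Drosophila micro-vesicles bearing Ld, ICAM-1 and B7-1; Test system: purified 2C TCR transgenic mouse naive CD8+ T cells; Measured by: cytometric PE anti-B7-1 and Alexa647 anti-CD8 signals after 1% paraformaldehyde fixation; Timing: binding step 1.5 h, 37 °C, antibody labelling 20 min, ice.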
ALR H2O2 inh: human ALR oxidase inhibition via reduced H2O2; P55789; purified ALR, DTT oxidation, H2O2 HRP-luminol luminescence; inhibition, % (test concentration not listed); actives 3.8% (n = 290,000); AID 485317;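 active = mean replicate inhibition above about 79%, with every replicate also reaching it, limit read from the data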
Target sequence (P55789 whole entry, looked up): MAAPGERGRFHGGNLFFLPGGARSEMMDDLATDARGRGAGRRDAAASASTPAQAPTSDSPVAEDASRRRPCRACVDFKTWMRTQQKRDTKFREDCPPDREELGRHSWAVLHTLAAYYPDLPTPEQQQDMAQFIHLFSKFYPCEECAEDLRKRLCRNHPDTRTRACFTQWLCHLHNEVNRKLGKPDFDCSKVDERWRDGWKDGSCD
Glyco luc inh: N-linked glycosylation inhibition. reporter increase, % at 12.5 µM. D54 ERlucT glycosylation luciferase reporter, 24 h; percent of 100 nM tunicamycin response. AID 588692. actives 0.23% (n = 360,000);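 active = mean luciferase reporter signal, scaled so untreated is 0 and the glycosylation-blocking control 100, at or above a set limit in every replicate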;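 note: luciferase carries N-glycosylation sites so blocking glycosylation raises the light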
Hits are given with their value; i = inactive; ? = inconclusive; nt = no result shown.

SMILES	T cell modulator	ALR H2O2 inh	Glyco luc inh
Cc1csc(SCC(=O)Nc2ccc3c(c2)OCCO3)n1	i	i	i
COCCn1c(=S)[nH]c2cc(C(=O)NCC3CCCO3)ccc2c1=O (stereo not given)	i	98.3	i
COC(=O)c1ccccc1NC(=O)c1sc(=S)n(C)c1N	i	i	i
O=C(COC(=O)c1ccc(F)cc1Cl)NC1CC1	nt	nt	i
COc1cc(/C=N\NC(=O)C2COc3ccccc3O2)cc(OC)c1O (stereo not given)	i	nt	i
COc1cccc(C(=O)C2CN(c3ccccc3)CC2c2ccc(Cl)cc2)c1 (stereo not given)	i	97	i
Cc1ccc(S(=O)(=O)N2CCN(S(=O)(=O)N3CCC(C)CC3)CC2)c(C)c1	i	i	i
CCNC(=O)C1(C)CCCN(C(=O)COCc2ccccc2)C1 (stereo not given)	nt	nt	i
COc1cccc(NC(=O)c2cccc(Cl)c2)c1	i	nt	i
COCCn1c(=O)[nH]c2cc(C(=O)NCC3CCCO3)ccc2c1=O (stereo not given)	i	i	i
O=C(C1CCC1)N1CCN(c2ccc(Cl)cc2)CC1	i	93	i
CCC(NC(=O)Cc1cccs1)c1ccccc1 (stereo not given)	i	i	i
COc1ccc(/C=N/NC(=O)CSCC(=O)Nc2ccccc2)cc1	i	i	i
O=S(=O)(Nc1ccc(N2CCCCC2)cc1)c1ccc(F)c(F)c1	i	99	i
CCN1C(=O)C(=O)N(CC(=O)c2cc(C)n(C3CC3)c2C)C1=O	i	89	i
CCOC(=O)C1CCN(C(=O)CN(c2ccc(OC)cc2)S(=O)(=O)c2c(C)noc2C)CC1	i	89	i
O=S(=O)(Nc1cccc(S(=O)(=O)N2CCCCCC2)c1)c1ccc(F)cc1F	i	i	i
O=[N+]([O-])c1cc([N+](=O)[O-])c2nonc2c1Nc1ccccc1O	i	99	i
COc1cccc(C(=O)NC(=S)Nc2ccc3c4c(cccc24)CC3)c1	i	i	i
CCNC(=S)/C(=C(/[O-])c1ccc([N+](=O)[O-])cc1)[n+]1ccccc1	i	99	i
O=C(CSc1nnc2ccc(-c3ccc(F)cc3)nn12)N1CCCC1	i	i	i
C/C(=N\NC(=O)C(c1ccccc1)c1ccccc1)c1ccccn1	i	nt	i
COc1ccc(OC)c(NC(=O)CSc2nnc(CNc3ccc(C)cc3C)o2)c1	i	i	i
CC(=O)c1cccc(-c2ccnc3c2CC(C(=O)NCC2CCOCC2)O3)c1 (stereo not given)	nt	nt	i
CCc1cc(C(=O)N2CCN(c3ncccn3)CC2)sc1C	i	i	i
SMILES	T cell modulator	ALR H2O2 inh	Glyco luc inh
C=CCn1c(C(C)NC(=O)c2ccccc2C)n[nH]c1=S (stereo not given)	i	i	i
COc1ccc(-c2csc(NC(=O)CSc3nc(C)nc4sc(C(=O)O)c(C)c34)n2)cc1	i	99	i
O=S(=O)(Nc1nccs1)c1ccc(NCc2cc(Br)cc(Br)c2O)cc1	i	i	i
COc1cc(/C=N/NC(=O)c2ccc3c(c2)OCCO3)cc(Cl)c1O	i	94.2	i
COc1cc2oc(=O)cc(-c3ccc(-c4ccc(CO)cc4)cc3)c2c(OC)c1OC	nt	nt	i
COc1cccc(CNC(=O)CCNC(=O)N2CCn3c2nc2ccccc23)c1	i	98	i
Cn1nc(C(F)(F)F)c(/C=N/OC(=O)c2ccccc2)c1SCc1ccccc1Cl	i	i	55
O=C(NNc1cccc(Cl)n1)c1cccnc1Cl	i	i	i
Nc1nc(N)c2[nH]c(-c3ccccc3)nc2n1	i	i	i
CCCc1ccc(C2=Nn3c(nnc3C(C)C)SC2)cc1	i	i	i
Cc1ccc2nc(SCC(=O)Nc3ccc4c(c3)OCCO4)[nH]c2c1	i	i	i
CCN(CC)c1ccc(C2C3CCCCC3(O)CCN2C(=O)c2cccs2)cc1 (stereo not given)	i	nt	i
CCCCOc1ccc(C(=O)Nn2c(-c3cccs3)nc3ccccc3c2=O)cc1	i	i	i
O=C(/C=C/c1cc(Br)ccc1O)c1ccco1	i	97	i
Cc1ccc(-n2c(COc3cccc(C)c3)n[nH]c2=S)cc1	i	i	i
N#CC(=Cc1ccccn1)c1nc(-c2ccc(Cl)cc2)cs1	nt	nt	42
Cc1cc(C)c(C(=O)COC(=O)c2ccc(NC(=O)CC#N)cc2)cc1C	i	i	i
O=C(CCCCCCCC(=O)c1ccccc1)c1ccccc1	i	i	i
COc1ccc(-c2nc(CS(=O)(=O)CC(=O)NCCc3cc(OC)ccc3OC)c(C)o2)cc1	i	99	i
O=C(COC(=O)c1ccc([N+](=O)[O-])o1)Nc1ccc2c(c1)OC(F)(F)O2	nt	nt	i
CC(/C=N/n1c(-c2ccccc2)n[nH]c1=S)=C\c1ccco1	i	?	i
Cc1noc(NS(=O)(=O)c2ccc(NC(=O)c3cc(F)c(F)c(F)c3F)cc2)c1C	nt	nt	i
COc1ccc(CCNC(=O)c2sc(=S)n(C)c2N)cc1	i	i	i
Nc1ccn(C2OC(COC(=O)C34CC5CC(CC(C5)C3)C4)C(O)C2O)c(=O)n1 (stereo not given)	nt	nt	i
CC1CN(C(=O)CCC(=O)N2CCOCC2)c2ccccc2O1 (stereo not given)	i	i	i
SMILES	T cell modulator	ALR H2O2 inh	Glyco luc inh
Cc1cc(NC(=O)c2ccc(Cl)cc2Cl)n(-c2ccccc2)n1	i	i	i
COc1ccccc1N1CCN(C2CCCN(C(=O)CCc3c(C)noc3C)C2)CC1 (stereo not given)	i	94	i
COc1ccc([C@@H]2[C@@H]3C(=O)N(C(C)(C)C)C(=O)[C@@H]3[C@]3(Cc4ccccc4)C(=O)N(c4cccc(C)c4)C(=O)N23)cc1	i	i	56
COc1ccc(N2Cc3cccc(C(=O)NC(C)CCc4ccco4)c3C2=O)cc1 (stereo not given)	i	98	i
CCOc1cccc(CN2CCCC(C(=O)c3cccc(C(F)(F)F)c3)C2)c1O (stereo not given)	i	i	i
CC(=O)Nc1ccccc1OCC(=O)N(Cc1ccccc1)C(C)C	i	i	i
CCOC(=O)C1(C(=O)OCC)NC(=O)CC1C(C)C (stereo not given)	nt	nt	i
Fc1ccc(Nc2c3c(nc4ccccc24)CCC3)cc1	i	95.2	i
COc1cc(C(=O)Nc2cc(S(=O)(=O)N3CCOCC3)ccc2N2CCOCC2)ccc1OC(F)F	nt	nt	i
CCc1nnc(NC(=O)c2cc(Cl)ccn2)s1	i	i	i
COCCNC(=O)C1(C)CCCN(Cc2csc3ccccc23)C1 (stereo not given)	nt	nt	i
CCOCCCNC(=S)Nc1ccc2nc(N3CCOCC3)cc(C)c2c1	i	99.1	i
CCCCCc1nnc(NC(=O)NS(=O)(=O)c2ccc(C)cc2)s1	i	i	i
O=C(Nc1ccccc1N1CCCCC1)C1CCN(S(=O)(=O)c2ccccc2C(F)(F)F)CC1	i	i	i
Cc1ccc(CSCC(=O)Nc2ccc(N3CCOCC3)cc2N2CCOCC2)cc1	i	98	i
